Laboratory results reported in ChEMBL document CHEMBL1806372, “Cytotoxic ring A-modified steroid analogues derived from Grundmann's ketone” (Eur J Med Chem, 2011).

What was measured:
Format in all cases: functional
COLO 205 = experiment: Growth inhibition of human COLO205 cells after 48 hrs by sulforhodamine B assay; conditions: COLO 205, 48 h
How it was run: (§1)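 From log concentration versus % growth curves, GI50 (50% decrease in net growth), TGI (total growth inhibition) and LC50 (net 50% loss of initial cells) are derived for each line.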

EKVX [1] = experiment: Cytotoxicity against human EKVX cells after 48 hrs by sulforhodamine B assay; conditions: read-out: LC50 (the source's name)
How it was run: (§2)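 NCI 60 human tumour cell line panel run to the NCI protocol. GI50, TGI and LC50 come from log concentration vs % growth inhibition curves for each cell line. Lines insensitive at the top concentration are reported with ">".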

SK-OV-3 = experiment: Cytotoxicity against human SKOV3 cells after 48 hrs by sulforhodamine B assay; conditions: SK-OV-3, 48 h, read-out: LC50 (the source's name); how it was run: as §2
A549 = experiment: Cytotoxicity against human A549 cells after 48 hrs by sulforhodamine B assay; conditions: A549, 48 h, read-out: LC50 (the source's name); how it was run: as §2
SF-268 = experiment: Growth inhibition of human SF268 cells after 48 hrs by sulforhodamine B assay; conditions: SF-268, 48 h
How it was run: (§3)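 GI50, TGI and LC50 were derived from log concentration versus % growth inhibition curves for each cell line. GI50 is the concentration giving a 50% decrease in net cell growth. Insensitive lines are reported as greater than the highest concentration.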

MOLT-4 = experiment: Cytotoxicity against human MOLT4 cells after 48 hrs by sulforhodamine B assay; conditions: MOLT-4, 48 h, read-out: LC50 (the source's name); how it was run: as §2
MCF7 = experiment: Growth inhibition of human MCF7 cells after 48 hrs by sulforhodamine B assay; conditions: MCF7, 48 h; how it was run: as §3
UACC-257 = experiment: Growth inhibition of human UACC257 cells after 48 hrs by sulforhodamine B assay; conditions: UACC-257, 48 h
How it was run: (§4)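 NCI 60-cell panel five-dose assay. GI50, TGI and LC50 are derived from log concentration versus % growth inhibition curves. Cell lines insensitive at the top concentration are given a ">" prefix.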

EKVX [2] = experiment: Growth inhibition of human EKVX cells after 48 hrs by sulforhodamine B assay; how it was run: as §1
NCI/ADR-RES = experiment: Growth inhibition of human NCI/ADR-RES cells after 48 hrs by sulforhodamine B assay; how it was run: as §3
RXF 393 = experiment: Growth inhibition of human RXF393 cells after 48 hrs by sulforhodamine B assay; conditions: RXF 393, 48 h; how it was run: as §3
NCI-H23 = experiment: Growth inhibition of human NCI-H23 cells after 48 hrs by sulforhodamine B assay; conditions: NCI-H23, 48 h; how it was run: as §3
SW-620 = experiment: Growth inhibition of human SW620 cells after 48 hrs by sulforhodamine B assay; conditions: SW-620, 48 h; how it was run: as §4
SR [3] = experiment: Cytotoxicity against human SR cells after 48 hrs by sulforhodamine B assay; conditions: read-out: LC50 (the source's name)
DU-145 = experiment: Cytotoxicity against human DU145 cells after 48 hrs by sulforhodamine B assay; conditions: DU-145, 48 h, read-out: LC50 (the source's name); how it was run: as §2
T47D [4] = experiment: Growth inhibition of human T47D cells after 48 hrs by sulforhodamine B assay; how it was run: as §4
K562 = experiment: Cytotoxicity against human K562 cells after 48 hrs by sulforhodamine B assay; conditions: K562, 48 h, read-out: LC50 (the source's name); how it was run: as §2
OVCAR-5 = experiment: Cytotoxicity against human OVCAR5 cells after 48 hrs by sulforhodamine B assay; conditions: OVCAR-5, 48 h, read-out: LC50 (the source's name); how it was run: as §2
HCC 2998 = experiment: Cytotoxicity against human HCC2998 cells after 48 hrs by sulforhodamine B assay; conditions: HCC 2998, 48 h, read-out: LC50 (the source's name); how it was run: as §2
MDA-MB-231 = experiment: Cytotoxicity against human MDA-MB-231 cells after 48 hrs by sulforhodamine B assay; conditions: MDA-MB-231, 48 h, read-out: LC50 (the source's name); how it was run: as §2
SR [5] = experiment: Growth inhibition of human SR cells after 48 hrs by sulforhodamine B assay; how it was run: as §4
SK-MEL-2 = experiment: Cytotoxicity against human SK-MEL-2 cells after 48 hrs by sulforhodamine B assay; conditions: SK-MEL-2, 48 h, read-out: LC50 (the source's name); how it was run: as §2
NCI-H460 = experiment: Cytotoxicity against human NCI-H460 cells after 48 hrs by sulforhodamine B assay; conditions: NCI-H460, 48 h, read-out: LC50 (the source's name); how it was run: as §2
BT-549 = experiment: Growth inhibition of human BT549 cells after 48 hrs by sulforhodamine B assay; conditions: BT-549, 48 h; how it was run: as §1
T47D [6] = experiment: Cytotoxicity against human T47D cells after 48 hrs by sulforhodamine B assay; conditions: read-out: LC50 (the source's name)
HT-29 = experiment: Cytotoxicity against human HT-29 cells after 48 hrs by sulforhodamine B assay; conditions: HT-29, 48 h, read-out: LC50 (the source's name); how it was run: as §2
NCI-H226 = experiment: Cytotoxicity against human NCI-H226 cells after 48 hrs by sulforhodamine B assay; conditions: NCI-H226, 48 h, read-out: LC50 (the source's name); how it was run: as §2
SF-539 = experiment: Growth inhibition of human SF539 cells after 48 hrs by sulforhodamine B assay; conditions: SF-539, 48 h; how it was run: as §3
PC-3 = experiment: Growth inhibition of human PC3 cells after 48 hrs by sulforhodamine B assay; conditions: PC-3, 48 h; how it was run: as §3
RPMI-8226 = experiment: Growth inhibition of human RPMI8226 cells after 48 hrs by sulforhodamine B assay; conditions: RPMI-8226, 48 h; how it was run: as §3
SF-295 = experiment: Cytotoxicity against human SF295 cells after 48 hrs by sulforhodamine B assay; conditions: SF-295, 48 h, read-out: LC50 (the source's name); how it was run: as §2
UACC-62 = experiment: Cytotoxicity against human UACC62 cells after 48 hrs by sulforhodamine B assay; conditions: UACC-62, 48 h, read-out: LC50 (the source's name)
TK-10 = experiment: Growth inhibition of human TK10 cells after 48 hrs by sulforhodamine B assay; conditions: TK-10, 48 h; how it was run: as §4
HOP-62 = experiment: Growth inhibition of human HOP62 cells after 48 hrs by sulforhodamine B assay; conditions: HOP-62, 48 h; how it was run: as §1
[7] = Cytotoxicity against human Hs 578T cells after 48 hrs by sulforhodamine B assay; conditions: read-out: LC50 (the source's name); how it was run: as §2
ACHN = experiment: Growth inhibition of human ACHN cells after 48 hrs by sulforhodamine B assay; how it was run: as §1
SK-MEL-5 = experiment: Growth inhibition of human SK-MEL-5 cells after 48 hrs by sulforhodamine B assay; conditions: SK-MEL-5, 48 h; how it was run: as §3

## CC(C)CCC[C@@H](C)[C@H]1CC[C@H]2C3=CCn4c(=O)ccc(=O)n4[C@@H]3CC[C@]12C
COLO 205
  GI50: 255 nM
  TGI: 623 nM
EKVX [1]
  CC50: 7330 nM
SK-OV-3
  CC50: 5470 nM
A549
  CC50: 4040 nM
SF-268
  GI50: 1460 nM
  TGI: 2880 nM
MOLT-4
  CC50: > 100000 nM
MCF7
  GI50: 285 nM
  TGI: 1240 nM
UACC-257
  GI50: 433 nM
  TGI: 1550 nM
EKVX [2]
  GI50: 1030 nM
  TGI: 2750 nM
NCI/ADR-RES
  GI50: 417 nM
  TGI: 1900 nM
RXF 393
  GI50: 952 nM
  TGI: 2300 nM
NCI-H23
  GI50: 1420 nM
  TGI: 3580 nM
SW-620
  GI50: 375 nM
  TGI: 1360 nM
SR [3]
  CC50: > 100000 nM
DU-145
  CC50: 4890 nM
T47D [4]
  GI50: 255 nM
  TGI: 1620 nM
K562
  CC50: > 100000 nM
OVCAR-5
  CC50: 7840 nM
HCC 2998
  CC50: 4990 nM
MDA-MB-231
  CC50: 6250 nM
SR [5]
  GI50: 137 nM
  TGI: 758 nM
SK-MEL-2
  CC50: 3390 nM
NCI-H460
  CC50: 5730 nM
BT-549
  GI50: 312 nM
  TGI: 876 nM
T47D [6]
  CC50: 6290 nM
HT-29
  CC50: 5510 nM
NCI-H226
  CC50: 8330 nM
SF-539
  GI50: 1470 nM
  TGI: 2890 nM
PC-3
  GI50: 243 nM
  TGI: 1110 nM
RPMI-8226
  GI50: 181 nM
  TGI: 601 nM
SF-295
  CC50: 3760 nM
UACC-62
  CC50: 5450 nM
TK-10
  GI50: 356 nM
  TGI: 1260 nM
HOP-62
  GI50: 1330 nM
  TGI: 2670 nM
[7]
  CC50: > 100000 nM
ACHN
  GI50: 1040 nM
  TGI: 2320 nM
SK-MEL-5
  GI50: 563 nM
  TGI: 1830 nM

## CC(C)CCC[C@@H](C)[C@H]1CC[C@H]2C3=CC[C@@H]4C(=O)C=CC(=O)[C@@H]4[C@@H]3CC[C@]12C
COLO 205
  GI50: 80 nM
  TGI: 220 nM
EKVX [1]
  CC50: > 100000 nM
SK-OV-3
  CC50: > 100000 nM
A549
  CC50: > 100000 nM
SF-268
  GI50: 566 nM
  TGI: > 100000 nM
MOLT-4
  CC50: > 100000 nM
MCF7
  GI50: 112 nM
  TGI: 757 nM
UACC-257
  GI50: 230 nM
  TGI: 610 nM
EKVX [2]
  GI50: 545 nM
  TGI: > 100000 nM
NCI/ADR-RES
  GI50: 275 nM
RXF 393
  GI50: 201 nM
  TGI: 995 nM
NCI-H23
  GI50: 147 nM
SW-620
  GI50: 141 nM
SR [3]
  CC50: > 100000 nM
DU-145
  CC50: > 100000 nM
T47D [4]
  GI50: 337 nM
  TGI: > 100000 nM
K562
  CC50: > 100000 nM
OVCAR-5
  CC50: > 100000 nM
HCC 2998
  CC50: > 100000 nM
MDA-MB-231
  CC50: > 100000 nM
SR [5]
  GI50: 207 nM
  TGI: > 100000 nM
SK-MEL-2
  CC50: > 100000 nM
NCI-H460
  CC50: > 100000 nM
BT-549
  GI50: 427 nM
  TGI: 2550 nM
T47D [6]
  CC50: > 100000 nM
HT-29
  CC50: > 100000 nM
NCI-H226
  CC50: > 100000 nM
SF-539
  GI50: 478 nM
PC-3
  GI50: 59 nM
  TGI: 1570 nM
RPMI-8226
  GI50: 107 nM
  TGI: 2230 nM
SF-295
  CC50: > 100000 nM
UACC-62
  CC50: > 100000 nM
TK-10
  GI50: 2650 nM
  TGI: > 100000 nM
HOP-62
  GI50: 630 nM
  TGI: > 100000 nM
[7]
  CC50: > 100000 nM
ACHN
  GI50: 162 nM
  TGI: 1350 nM
SK-MEL-5
  GI50: 309 nM
  TGI: 1000 nM
